NPY-Y2 antag = NPY-Y2 receptor antagonists, primary screen, cell-based | Neuropeptide Y receptor type 2 (Homo sapiens), P49146 | NPY-Y2 expressing cells, antagonist mode | inhibition, % at 2.7 µM | 140,000 tested, 0.99% active;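 note: 0% = vehicle with agonist challenge and 100% = reference antagonist with challenge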
NPY-Y1 antag = NPY-Y1 receptor antagonists, primary screen, cell-based | Neuropeptide Y receptor type 1 (Homo sapiens), P25929 | HEK293-CNG Y1 cells, membrane potential fluorescence; NPY at EC95, then isoproterenol | inhibition, % at 3.6 µM | 200,000 tested, 1% active;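 active = inhibition above the campaign mean inhibition of all tested compounds plus 3 SD, cut at about 20% in these data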;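 note: 0% = DMSO wells given NPY plus isoproterenol and 100% = isoproterenol alone without NPY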
Target sequence (P25929 whole entry, looked up): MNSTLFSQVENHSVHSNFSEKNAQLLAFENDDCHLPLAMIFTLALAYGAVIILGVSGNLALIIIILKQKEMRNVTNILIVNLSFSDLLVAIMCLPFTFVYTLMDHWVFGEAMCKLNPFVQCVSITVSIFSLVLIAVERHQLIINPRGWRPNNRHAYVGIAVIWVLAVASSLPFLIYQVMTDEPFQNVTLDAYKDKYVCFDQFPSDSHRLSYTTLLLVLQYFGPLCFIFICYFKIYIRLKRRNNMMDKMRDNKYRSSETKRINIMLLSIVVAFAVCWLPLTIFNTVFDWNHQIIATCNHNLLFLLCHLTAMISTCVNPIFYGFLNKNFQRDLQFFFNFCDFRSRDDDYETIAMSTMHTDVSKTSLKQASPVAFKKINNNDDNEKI
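material = HEK293 cells with Y1 receptor plus CNG channel | also added = NPY 25 nM then isoproterenol 1 µM plus Ro 20-1724 25 µM | schedule = dye 3 h, compound 60 min room temperature, stimulation 45 min | measured by = membrane potential fluorescence | benchmarks = high control isoproterenol alone, low control NPY with isoproterenol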
Hsp70 activator = Hsp70 transcriptional activators, primary screen, cell-based, HeLa, Hsp70 promoter luciferase, luminescence, 10 µM; activation, % at 10 µM; 200,000 tested, 0.04% active; HeLa Hsp70 promoter luciferase reporter; scaled: vehicle 0, proteasome-inhibitor control 100%;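 active = activation above the mean across all tested compounds plus 3 SD, cutoff set per campaign, cut at about 5.5% in these data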;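 note: 100% = MG132 at 30 µM as the positive control and 0% = DMSO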
NPY-Y1 PAM-ag = NPY-Y1 receptor potentiators or agonists, primary screen, cell-based; activation, % at 3.6 µM; AID 1304, 2008; NPY-Y1 expressing cells, potentiator/agonist activation; 220,000 tested, 0.37% active; in the data active = activation above about 33%, passing the limit was not always enough;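 note: cells stimulated with NPY at EC10 then isoproterenol at EC100; 0% = low agonist plus stimulus and 100% = saturating agonist plus stimulus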
NPY2 pot ag = NPY-Y2 potentiators or agonists, primary screen, cell-based; activation, % at 3.6 µM; cells expressing NPY-Y2, potentiator/agonist read-out; Neuropeptide Y receptor type 2 (Homo sapiens), P49146; 220,000 tested, 0.45% active; AID 1359, 2008; in the data active = activation above about 27%;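 note: cells stimulated with NPY near EC25 plus isoproterenol at EC100; 0% = vehicle plus submaximal agonist and 100% = vehicle plus saturating agonist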
Wee1 degr inh = Wee1 degradation inhibitors, primary screen, cell-based, HeLa, Wee1K328M-luciferase, luminescence. AID 1321, 2008. 220,000 tested, 1.2% active. reporter increase, % at 5 µM. HeLa Luc-Wee1K328M stability; 100% = proteasome inhibitor MG132 effect;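 active = activation above the mean of all tested compounds plus 3 SD, set per screening run, cut at about 8.8% in these data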;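 note: cells exposed to compound for 20 h before luminescence read; 0% = DMSO alone and 100% = MG132 at 30 µM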
NPY-Y1 ant conf = NPY-Y1 receptor antagonists, retest of hits, confirmation, HEK293-CNG cells, membrane potential fluorescence, triplicate; shares compounds with NPY-Y1 antag; cAMP; NPY challenge against isoproterenol-raised cAMP; inhibition, % at 3.6 µM; 1,200 tested, 21% active; AID 1254, 2008; in the data active = inhibition above about 20%;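 note: 0% = vehicle with agonist plus stimulus and 100% = stimulus alone without agonist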
NPY-Y2 antag ct = NPY-Y2 receptor antagonists, selectivity check, confirmation, counter-screen for NPY-Y1 antagonist project, HEK293-CNG cells, membrane potential fluorescence, triplicate; shares compounds with NPY-Y1 antag; antagonism; cells given NPY, then isoproterenol; inhibition, % at 3.6 µM; 1,200 tested, 28% active;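 note: 0% = DMSO with agonist challenge and 100% = reference antagonist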
The depositor's hits bear a star; / = no result given. In the library only some 3% were active in any assay of this set; here they are far more common. Cut-off read from the data, not from the text of the source, unless noted: active = inhibition above about 17%; inactive = the rest.

SMILES	NPY-Y2 antag	NPY-Y1 antag	Hsp70 activator	NPY-Y1 PAM-ag	NPY2 pot ag	Wee1 degr inh	NPY-Y1 ant conf	NPY-Y2 antag ct
O=C(Nc1ccccc1C(=O)OCC(=O)N1CCc2ccccc2C1)c1ccco1	11.4	14.7	-0.2	-27.2	-12.0	1.5	/	/
CCOC(=O)c1cccc(NS(=O)(=O)c2cnc[nH]2)c1	0.7	-2.6	0.0	-12.2	5.4	-1.6	/	/
CC(Nc1nc(N2CCNCC2)nc2ccccc12)c1ccccc1 (stereo not given)	/	25.0*	0.5	-4.2	-6.0	-0.5	27.7*	35.5*
COCCN1Cc2cccc(C(=O)Nc3cc(OC)ccc3OC)c2C1=O	2.8	34.1*	-0.4	-12.2	-1.8	-2.7	26.6*	62.4*
CCOC(=O)Cc1cc(=O)[nH]c(/N=C(\N)Nc2ccc(C)c(C)c2)n1	/	1.4	-0.4	10.3	-2.0	0.4	/	/
CNCc1cc(Cl)cc(OC)c1OC(C)C	/	24.3*	-0.3	-5.4	-8.2	1.3	24.1*	9.8
Cc1ccc(C)c(N2CCN(C(=O)C(Cc3ccccc3)n3cccc3)CC2)c1 (stereo not given)	12.7	24.9*	0.2	-23.5	-26.7	-3.3	10.7	15.0
O=C(CC1C(=O)NCCN1C(=O)Nc1ccccc1)Nc1ccc(F)cc1 (stereo not given)	/	/	/	9.6	18.9	1.0	/	/
Cc1ccccc1NC1=C(Cl)C(=O)N(C2CCCCC2)C1=O	2.7	22.0*	-0.3	-13.9	7.3	2.1	7.4	0.9
Fc1ccc(C(c2nnnn2Cc2ccco2)N2CCN(C3CCCCC3)CC2)cc1 (stereo not given)	13.1	28.9*	-0.2	-24.1	-4.3	-3.2	13.1	10.3
O=C(CSc1nc(-c2ccccc2F)nc2nc[nH]c12)Nc1c(Cl)cc(Cl)cc1Cl	0.1	0.3	0.0	12.9	-5.9	-0.1	/	/
CCCn1nnc(NC(=S)NC(=O)CC)n1	-3.9	-5.2	-0.1	-12.8	13.7	2.1	/	/
CCN(CC)S(=O)(=O)c1ccc(Oc2ccc(S(=O)(=O)N(CC)CC)cc2)cc1	3.6	31.8*	0.1	-20.4	-2.8	-3.4	20.6*	13.2
C=CCOc1ccccc1CN1CCC(CO)(CCOc2ccccc2)CC1	/	27.0*	0.0	-33.6	-40.8	5.6	10.1	17.0
Cc1cc(SCC(=O)NN)c2cc(Br)ccc2n1	/	/	/	23.4	-22.7	1.4	/	/
COc1ccc2ccccc2c1/C=N/O	5.5	4.8	0.0	-2.1	7.2	-5.7	/	/
O=C(NCc1csc(-c2cccs2)n1)C1CCC1	/	/	/	-0.7	-4.2	0.8	/	/
Cc1c(Cl)cccc1NC(=O)COC(=O)c1c2c(nc3ccccc13)CCN(Cc1ccccc1)C2	11.7	7.5	-0.5	-31.8	-2.0	2.3	/	/
O=C(CC1SC(=O)N(Cc2ccccc2Cl)C1=O)Nc1nccs1 (stereo not given)	/	/	/	21.9	16.0	-2.5	/	/
CC(C(=O)Nc1c2c(cc3c1CCC3)CCC2)N1CCCC1 (stereo not given)	9.5	20.2*	-0.3	-36.7	-14.8	-2.7	12.6	7.6
Cc1cc(=O)n2c(C(=O)Nc3ccc(C(=O)OC(C)C)cc3)c(C(=O)Nc3ccccc3)sc2n1	/	25.1*	-0.5	-136.2	-48.2	-1.4	34.8*	28.8*
CC(SCc1ccccc1)C(=O)NCc1ccccn1 (stereo not given)	/	-2.3	-0.2	-8.9	0.2	1.3	/	/
Cc1ccc(-c2c[n+](CC(=O)c3ccc(Br)cc3)c3n2CCCCC3)cc1	/	35.4*	0.0	-34.5	5.0	-0.4	52.0*	30.6*
CC1(c2ccccc2)CC(C)(C)N(C(=O)C2CCCO2)c2ccccc21 (stereo not given)	16.2	26.7*	-0.2	-25.0	-4.5	3.0	10.6	8.3
COc1ccccc1NC(=O)c1oc2ccc(C)cc2c1C	11.7	21.7*	0.1	-40.7	-16.8	2.5	7.0	16.5
SMILES	NPY-Y2 antag	NPY-Y1 antag	Hsp70 activator	NPY-Y1 PAM-ag	NPY2 pot ag	Wee1 degr inh	NPY-Y1 ant conf	NPY-Y2 antag ct
Cc1ccc(N2C(=O)c3ccccc3NC2C(C)Cc2ccc3c(c2)OCO3)cc1 (stereo not given)	16.9	44.0*	-0.3	-50.5	-17.0	7.0	119.8*	108.2*
O=C(c1c[nH]c2ccccc12)N1CCN(c2ccccc2)CC1	/	-5.5	0.0	5.3	-3.5	-0.1	/	/
CN1CCN(c2nc(-c3cccnc3)nc3ccccc23)CC1	0.8	1.7	-0.1	-19.4	10.5	-0.7	/	/
CN(C(=O)CSc1nc2c(c(=O)[nH]1)CCC2)c1ccccc1	/	9.2	-0.1	10.0	-2.8	0.1	/	/
O=C(NCCC1=CCCCC1)c1cc(-c2ccncc2)nc2ccccc12	/	26.6*	0.0	-81.4	-70.7	-0.7	26.9*	23.4*
CCOC(=O)C1CCCN(Cc2c(C(=O)N3CCCCC3)nc3c(C)cccn23)C1 (stereo not given)	/	1.9	-0.3	9.5	-17.3	-0.2	/	/
CCCCNC(=O)c1onc(CSc2cccc(OCC)c2)c1C(=O)O	16.1	22.3*	-0.3	-46.4	-29.9	1.3	15.4	13.8
CC(=O)Nc1ccc(NC(=O)c2c(C)nn(-c3ccccc3)c2Cl)cc1C	/	4.7	0.0	10.7	3.0	4.3	/	/
CC(=O)Nc1ccccc1-c1nc2ccccc2nc1OCC(=O)c1ccc2ccccc2c1	12.9	20.7*	-0.5	-17.1	-0.3	-3.0	15.1	7.9
O=C(c1nc2ccccn2c1CNCCCn1ncc2ccccc21)N1CCOCC1	/	3.2	-0.3	-21.0	-26.7	1.8	/	/
Clc1ccc(C[n+]2cc(-c3ccccc3)n3c2CCCCC3)c(Cl)c1	/	50.2*	0.1	-29.1	-13.9	1.6	32.9*	22.0*
C/C(=N\Nc1nc2ccccc2s1)c1cccs1	-2.2	2.3	-0.4	20.7	12.3	2.8	/	/
CO/N=C(\c1nonc1N)N1CCN(c2ccc(Cl)cc2[N+](=O)[O-])CC1	13.1	24.1*	-0.3	2.1	-1.8	-1.5	16.4	9.0

Screening data: PubChem, The Scripps Research Institute Molecular Screening Center
